Test results published in ChEMBL document CHEMBL1240337, “Identification of proteases that regulate erythrocyte rupture by the malaria parasite Plasmodium falciparum” (Nat Chem Biol, 2008).
Active and inactive are the calls of the source. No cut-off for these calls is given here.

What was measured:
[1] = system: Plasmodium falciparum; test: Antiplasmodial activity against Plasmodium falciparum infected in human erythrocytes assessed as effect on parasite morphology by Giemsa staining; type: functional, organism-based
Method in brief: (§1)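 Giemsa-stained thin blood films were read from schizonts exposed at 36 h post invasion to 10 µM inhibitor, to assess rupture and morphology.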

[2] = biological target: T1, Protease, putative (Plasmodium falciparum 3D7) (UniProt Q8I1Y2); test: Inhibition of Plasmodium falciparum 3D7 PFD0230c by fluorescence spectrophotometry
T1 sequence (whole entry): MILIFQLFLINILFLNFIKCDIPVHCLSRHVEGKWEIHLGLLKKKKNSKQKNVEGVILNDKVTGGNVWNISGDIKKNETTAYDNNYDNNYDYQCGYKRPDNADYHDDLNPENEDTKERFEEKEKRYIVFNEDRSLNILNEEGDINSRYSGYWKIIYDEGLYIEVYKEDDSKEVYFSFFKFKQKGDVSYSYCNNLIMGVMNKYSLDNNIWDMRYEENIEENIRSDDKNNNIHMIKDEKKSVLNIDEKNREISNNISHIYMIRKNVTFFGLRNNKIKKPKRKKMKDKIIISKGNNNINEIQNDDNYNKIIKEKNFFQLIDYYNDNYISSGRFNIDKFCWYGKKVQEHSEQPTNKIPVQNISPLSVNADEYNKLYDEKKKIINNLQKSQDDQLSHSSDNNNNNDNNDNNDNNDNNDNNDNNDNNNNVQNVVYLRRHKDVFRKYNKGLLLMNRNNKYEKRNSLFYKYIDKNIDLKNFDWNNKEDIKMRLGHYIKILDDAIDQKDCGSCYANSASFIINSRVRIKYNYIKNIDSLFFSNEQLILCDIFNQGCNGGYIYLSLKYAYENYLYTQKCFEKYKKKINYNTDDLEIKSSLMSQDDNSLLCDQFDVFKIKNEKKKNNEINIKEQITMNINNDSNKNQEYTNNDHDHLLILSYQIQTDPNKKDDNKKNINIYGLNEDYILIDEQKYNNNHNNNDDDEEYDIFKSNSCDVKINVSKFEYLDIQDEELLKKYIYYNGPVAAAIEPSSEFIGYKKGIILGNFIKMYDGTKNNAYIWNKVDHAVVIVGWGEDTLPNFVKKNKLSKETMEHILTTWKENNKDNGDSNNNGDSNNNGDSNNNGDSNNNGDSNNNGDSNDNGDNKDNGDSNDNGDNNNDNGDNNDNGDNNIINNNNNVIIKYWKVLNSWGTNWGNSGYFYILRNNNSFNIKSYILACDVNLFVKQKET

[3] = system: Plasmodium falciparum; test: Antiplasmodial activity against Plasmodium falciparum infected in human erythrocytes assessed as blockade of parasite-mediated rupture of erythrocytes by Giemsa staining; type: functional, organism-based; method in brief: as §1
[4] = biological target: T2, Probable cathepsin C (Plasmodium falciparum 3D7) (UniProt Q8IIJ9); test: Inhibition of Plasmodium falciparum 3D7 cathepsin C by fluorescence spectrophotometry
T2 sequence (whole entry): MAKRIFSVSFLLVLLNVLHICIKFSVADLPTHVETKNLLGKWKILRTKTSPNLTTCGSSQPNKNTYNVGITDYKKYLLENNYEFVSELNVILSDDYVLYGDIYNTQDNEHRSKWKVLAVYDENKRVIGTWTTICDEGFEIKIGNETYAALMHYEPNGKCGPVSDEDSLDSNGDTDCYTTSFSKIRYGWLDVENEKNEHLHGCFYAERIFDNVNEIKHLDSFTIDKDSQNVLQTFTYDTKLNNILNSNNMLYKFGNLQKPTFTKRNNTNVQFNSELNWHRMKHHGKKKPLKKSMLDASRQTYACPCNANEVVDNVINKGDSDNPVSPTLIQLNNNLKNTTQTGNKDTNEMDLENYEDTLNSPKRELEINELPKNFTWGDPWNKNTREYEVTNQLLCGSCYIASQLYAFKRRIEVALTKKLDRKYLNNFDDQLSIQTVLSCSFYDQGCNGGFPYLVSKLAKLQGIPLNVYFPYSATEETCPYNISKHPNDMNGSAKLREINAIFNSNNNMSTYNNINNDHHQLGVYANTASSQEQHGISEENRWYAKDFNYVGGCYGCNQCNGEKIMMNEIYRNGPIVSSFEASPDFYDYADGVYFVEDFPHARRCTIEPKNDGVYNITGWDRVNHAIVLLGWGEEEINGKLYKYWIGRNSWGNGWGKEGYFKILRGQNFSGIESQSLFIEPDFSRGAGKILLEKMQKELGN

| Structure (SMILES) | Activity [1] | inhibition [2] | Activity [3] | inhibition [4] |
| --- | --- | --- | --- | --- |
| CCC[C@H](N)C(=O)N[C@H](/C=C/S(=O)(=O)c1ccccc1)CCc1ccccc1 | inactive | Active | Active | Active |
| C[C@H](N)C(=O)N[C@H](/C=C/S(=O)(=O)c1ccccc1)CCc1ccccc1 | inactive | Active | Active | Active |
